Measurements published in ChEMBL document CHEMBL1629431, “Synthesis and antitumor activity of some 2, 3-disubstituted quinazolin-4(3H)-ones and 4, 6- disubstituted- 1, 2, 3, 4-tetrahydroquinazolin-2H-ones” (2010).

Experiments:
Format in all cases: functional
HL-60(TB) = assay: Growth inhibition of human HL-60(TB) cells at 10 uM after 48 hrs by coulter counter method; details: HL-60, 48 h, read-out: GI
Method in brief: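 Part of the NCI 60-cell-line single-high-dose panel. Cells were seeded at 6 × 10⁴ cells/mL with test solution in duplicate wells, alongside PBS/DMSO controls at identical dilutions. Plates were held 48 h at 37 °C in a humidified 5% CO₂ incubator. Cells were then diluted 10-fold in saline and counted by Coulter counter, with counts corrected for dilution. Results are percent growth of treated cells, reported as GI %.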

K562 = assay: Growth inhibition of human K562 cells at 10 uM after 48 hrs by coulter counter method; details: K562, 48 h, read-out: GI
Method in brief: (§1)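 Single high-dose NCI 60-cell-line panel screen across nine tumor subpanels. Test solutions (0.2 mL) were added in duplicate to wells holding 1.8 mL of culture at 6 × 10⁴ cells/mL. Controls got PBS and DMSO at identical dilutions. Incubation was 48 h at 37 °C in humidified 5% CO₂. Cells were diluted 10-fold in saline, Coulter-counted and dilution-corrected. Results were expressed as percent growth inhibition versus control.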

MOLT-4 = assay: Growth inhibition of human MOLT4 cells at 10 uM after 48 hrs by coulter counter method; details: MOLT-4, 48 h, read-out: GI; method in brief: as §1
[1] = Growth inhibition of human […] cells at 10 uM after 48 hrs by coulter counter method; details: read-out: GI; method in brief: as §1
A549 = assay: Growth inhibition of human A549 cells at 10 uM after 48 hrs by coulter counter method; details: A549, 48 h, read-out: GI; method in brief: as §1
HOP-92 = assay: Growth inhibition of human HOP92 cells at 10 uM after 48 hrs by coulter counter method; details: HOP-92, 48 h, read-out: GI; method in brief: as §1
NCI-H226 = assay: Growth inhibition of human NCI-H226 cells at 10 uM after 48 hrs by coulter counter method; details: NCI-H226, 48 h, read-out: GI; method in brief: as §1
NCI-H23 = assay: Growth inhibition of human NCI-H23 cells at 10 uM after 48 hrs by coulter counter method; details: NCI-H23, 48 h, read-out: GI; method in brief: as §1
NCI-H522 = assay: Growth inhibition of human NCI-H522 cells at 10 uM after 48 hrs by coulter counter method; details: NCI-H522, 48 h, read-out: GI; method in brief: as §1
COLO 205 = assay: Growth inhibition of human COLO205 cells at 10 uM after 48 hrs by coulter counter method; details: COLO 205, 48 h, read-out: GI; method in brief: as §1
HCT-116 = assay: Growth inhibition of human HCT116 cells at 10 uM after 48 hrs by coulter counter method; details: HCT-116, 48 h, read-out: GI; method in brief: as §1
KM12 = assay: Growth inhibition of human KM12 cells at 10 uM after 48 hrs by coulter counter method; details: KM12, 48 h, read-out: GI; method in brief: as §1
SF-268 = assay: Growth inhibition of human SF268 cells at 10 uM after 48 hrs by coulter counter method; details: SF-268, 48 h, read-out: GI; method in brief: as §1
SF-539 = assay: Growth inhibition of human SF539 cells at 10 uM after 48 hrs by coulter counter method; details: SF-539, 48 h, read-out: GI; method in brief: as §1
SNB-75 = assay: Growth inhibition of human SNB75 cells at 10 uM after 48 hrs by coulter counter method; details: SNB-75, 48 h, read-out: GI; method in brief: as §1
U-251 = assay: Growth inhibition of human U251 cells at 10 uM after 48 hrs by coulter counter method; details: U-251, 48 h, read-out: GI; method in brief: as §1
M14 = assay: Growth inhibition of human M14 cells at 10 uM after 48 hrs by coulter counter method; details: M14, 48 h, read-out: GI; method in brief: as §1
SK-MEL-2 = assay: Growth inhibition of human SK-MEL-2 cells at 10 uM after 48 hrs by coulter counter method; details: SK-MEL-2, 48 h, read-out: GI; method in brief: as §1
SK-MEL-28 = assay: Growth inhibition of human SK-MEL-28 cells at 10 uM after 48 hrs by coulter counter method; details: SK-MEL-28, 48 h, read-out: GI; method in brief: as §1
UACC-62 = assay: Growth inhibition of human UACC62 cells at 10 uM after 48 hrs by coulter counter method; details: UACC-62, 48 h, read-out: GI; method in brief: as §1
IGROV-1 = assay: Growth inhibition of human IGROV1 cells at 10 uM after 48 hrs by coulter counter method; details: IGROV-1, 48 h, read-out: GI; method in brief: as §1
OVCAR-4 = assay: Growth inhibition of human OVCAR4 cells at 10 uM after 48 hrs by coulter counter method; details: OVCAR-4, 48 h, read-out: GI; method in brief: as §1
OVCAR-8 = assay: Growth inhibition of human OVCAR8 cells at 10 uM after 48 hrs by coulter counter method; details: OVCAR-8, 48 h, read-out: GI; method in brief: as §1
SK-OV-3 = assay: Growth inhibition of human SKOV3 cells at 10 uM after 48 hrs by coulter counter method; details: SK-OV-3, 48 h, read-out: GI; method in brief: as §1
786-0 = assay: Growth inhibition of human 786-0 cells at 10 uM after 48 hrs by coulter counter method; details: 786-0, 48 h, read-out: GI; method in brief: as §1
CAKI-1 = assay: Growth inhibition of human Caki1 cells at 10 uM after 48 hrs by coulter counter method; details: CAKI-1, 48 h, read-out: GI; method in brief: as §1
SN12C = assay: Growth inhibition of human SN12C cells at 10 uM after 48 hrs by coulter counter method; details: read-out: GI; method in brief: as §1
UO-31 = assay: Growth inhibition of human UO31 cells at 10 uM after 48 hrs by coulter counter method; details: UO-31, 48 h, read-out: GI; method in brief: as §1
PC-3 = assay: Growth inhibition of human PC3 cells at 10 uM after 48 hrs by coulter counter method; details: PC-3, 48 h, read-out: GI; method in brief: as §1
MCF7 = assay: Growth inhibition of human MCF7 cells at 10 uM after 48 hrs by coulter counter method; details: MCF7, 48 h, read-out: GI; method in brief: as §1
MDA-MB-231 = assay: Growth inhibition of human MDA-MB-231 cells at 10 uM after 48 hrs by coulter counter method; details: MDA-MB-231, 48 h, read-out: GI; method in brief: as §1
[2] = Growth inhibition of human Hs 578T cells at 10 uM after 48 hrs by coulter counter method; details: read-out: GI; method in brief: as §1
T47D = assay: Growth inhibition of human T47D cells at 10 uM after 48 hrs by coulter counter method; details: read-out: GI; method in brief: as §1
MDA-MB-468 = assay: Growth inhibition of human MDA-MB-468 cells at 10 uM after 48 hrs by coulter counter method; details: MDA-MB-468, 48 h, read-out: GI; method in brief: as §1

## CSc1nc2ccccc2c(=O)n1-c1ccc(Cl)cc1
HL-60(TB)
  inhibition of growth at 10 µM: 32%
K562
  inhibition of growth at 10 µM: 44.1%
MOLT-4
  inhibition of growth at 10 µM: 31.4%
[1]
  inhibition of growth at 10 µM: 35.8%
A549
  inhibition of growth at 10 µM: 30%
HOP-92
  inhibition of growth at 10 µM: 30%
NCI-H226
  inhibition of growth at 10 µM: 30%
NCI-H23
  inhibition of growth at 10 µM: 30%
NCI-H522
  inhibition of growth at 10 µM: 30%
COLO 205
  inhibition of growth at 10 µM: 30%
HCT-116
  inhibition of growth at 10 µM: 30%
KM12
  inhibition of growth at 10 µM: 30%
SF-268
  inhibition of growth at 10 µM: 30%
SF-539
  inhibition of growth at 10 µM: 30%
SNB-75
  inhibition of growth at 10 µM: 30%
U-251
  inhibition of growth at 10 µM: 30%
M14
  inhibition of growth at 10 µM: 30%
SK-MEL-2
  inhibition of growth at 10 µM: 30%
SK-MEL-28
  inhibition of growth at 10 µM: 30%
UACC-62
  inhibition of growth at 10 µM: 30%
IGROV-1
  inhibition of growth at 10 µM: 30%
OVCAR-4
  inhibition of growth at 10 µM: 30%
OVCAR-8
  inhibition of growth at 10 µM: 30%
SK-OV-3
  inhibition of growth at 10 µM: 30%
786-0
  inhibition of growth at 10 µM: 30%
CAKI-1
  inhibition of growth at 10 µM: 30%
SN12C
  inhibition of growth at 10 µM: 30%
UO-31
  inhibition of growth at 10 µM: 30%
PC-3
  inhibition of growth at 10 µM: 50.3%
MCF7
  inhibition of growth at 10 µM: 30%
MDA-MB-231
  inhibition of growth at 10 µM: 30%
[2]
  inhibition of growth at 10 µM: 30%
T47D
  inhibition of growth at 10 µM: 47%
MDA-MB-468
  inhibition of growth at 10 µM: 30%
